Assays:
T1R2 = molecular target: T1, T1R2 (Homo sapiens, UniProt Q8TE23); test: T1R2-HEMT biosensor interaction, dissociation constant; type: binding
T1 sequence (Q8TE23 20-839): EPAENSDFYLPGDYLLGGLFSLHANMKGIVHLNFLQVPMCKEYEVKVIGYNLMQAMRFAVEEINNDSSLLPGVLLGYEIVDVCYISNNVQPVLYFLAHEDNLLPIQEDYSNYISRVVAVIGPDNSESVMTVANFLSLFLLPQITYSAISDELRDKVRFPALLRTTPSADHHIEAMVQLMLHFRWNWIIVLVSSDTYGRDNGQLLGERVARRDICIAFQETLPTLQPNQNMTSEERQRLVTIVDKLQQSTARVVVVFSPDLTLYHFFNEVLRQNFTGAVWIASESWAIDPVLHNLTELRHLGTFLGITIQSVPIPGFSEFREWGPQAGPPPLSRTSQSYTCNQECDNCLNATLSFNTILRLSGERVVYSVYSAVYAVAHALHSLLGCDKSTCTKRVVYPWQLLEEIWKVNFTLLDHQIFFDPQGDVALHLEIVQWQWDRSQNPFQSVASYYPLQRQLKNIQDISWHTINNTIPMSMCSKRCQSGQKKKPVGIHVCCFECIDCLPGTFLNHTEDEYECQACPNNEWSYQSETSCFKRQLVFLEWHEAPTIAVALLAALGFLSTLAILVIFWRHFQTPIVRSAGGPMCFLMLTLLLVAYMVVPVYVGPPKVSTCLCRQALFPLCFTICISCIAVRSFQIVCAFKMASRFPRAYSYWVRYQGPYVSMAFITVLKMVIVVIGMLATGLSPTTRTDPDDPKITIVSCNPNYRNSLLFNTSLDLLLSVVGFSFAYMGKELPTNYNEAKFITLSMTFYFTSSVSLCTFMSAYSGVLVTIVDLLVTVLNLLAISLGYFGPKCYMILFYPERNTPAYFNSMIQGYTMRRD
Outline: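 Recombinant T1R2 and T1R3 proteins (100 μg·mL⁻¹) were immobilised on an AlGaAs/GaAs HEMT chip at 4 °C. Test compounds in 0.5% DMSO were applied at eleven concentrations from 0.1 pmol·L⁻¹ to 1 mmol·L⁻¹. KD was derived by a linear fit of [C]/ΔI against [C], where ΔI is the current change and ΔImax the saturated current change.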

T1R3 = molecular target: T2, T1R3 (Homo sapiens, UniProt Q7RTX0); test: T1R3-HEMT biosensor interaction, dissociation constant; type: binding
T2 sequence (Q7RTX0 21-852): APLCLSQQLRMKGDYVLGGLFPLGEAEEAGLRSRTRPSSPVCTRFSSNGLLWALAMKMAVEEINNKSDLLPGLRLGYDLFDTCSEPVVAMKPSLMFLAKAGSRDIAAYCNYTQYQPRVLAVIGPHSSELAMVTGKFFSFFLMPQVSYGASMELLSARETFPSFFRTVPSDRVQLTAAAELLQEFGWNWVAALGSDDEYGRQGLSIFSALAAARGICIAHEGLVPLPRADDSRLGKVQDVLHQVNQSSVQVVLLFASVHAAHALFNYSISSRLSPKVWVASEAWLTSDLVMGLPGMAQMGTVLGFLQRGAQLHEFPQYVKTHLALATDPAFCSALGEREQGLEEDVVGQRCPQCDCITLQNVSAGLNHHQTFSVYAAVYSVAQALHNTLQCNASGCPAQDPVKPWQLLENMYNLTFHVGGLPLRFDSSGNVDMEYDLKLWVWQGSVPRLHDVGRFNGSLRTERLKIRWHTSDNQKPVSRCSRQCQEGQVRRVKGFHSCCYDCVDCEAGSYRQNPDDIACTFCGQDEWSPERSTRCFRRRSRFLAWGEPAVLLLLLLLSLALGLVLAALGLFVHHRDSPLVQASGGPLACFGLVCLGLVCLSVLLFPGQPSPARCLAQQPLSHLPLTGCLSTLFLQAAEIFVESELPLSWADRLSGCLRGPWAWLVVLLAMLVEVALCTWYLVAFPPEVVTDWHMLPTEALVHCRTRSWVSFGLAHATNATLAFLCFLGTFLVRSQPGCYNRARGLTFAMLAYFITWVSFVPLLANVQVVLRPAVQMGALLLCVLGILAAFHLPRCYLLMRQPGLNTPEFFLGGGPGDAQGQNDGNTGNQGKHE

[1] = tested on: Tg (fli1a: EGFP) zebrafish; test: Zebrafish vascular injury model; type: in vivo; conditions: for dose relation of the ameliorative effect on vascular injury: different concentrations, PTK787 model
Outline: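 Tg(fli1a:EGFP) embryos at 24 hpf were dechorionated with 1 mg·mL⁻¹ protease E and placed 10 per well, 3 wells per group, in fish water (NaCl/KCl/CaCl2/MgSO4). Groups were vehicle (0.1% DMSO), 0.2 µg·mL⁻¹ PTK787, PTK787 plus 0.2 mg·mL⁻¹ aspirin, and PTK787 plus test compound. Exposure lasted 24 h at 28.5 °C on a 14/10 h light/dark cycle. ISV development was observed and ISV length measured.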

Tg (mpx: EGFP) zebrafish = test: Zebrafish immunocompromised model; type: in vivo; conditions: for immune enhancement (number of neutrophils): compared to the model group
[2] = 25 µM·L^−1, with 0.2 µg·mL^−1 PTK787, compared with the model group

Row | Kd (T1R2) [nM] | Kd (T1R3) [nM] | SMILES | effect on ISVs [1, 2] | dose relation of the ameliorative effect on vascular injury [1] | also measured
1 | 52.5 | 0.217 | C[C@@H]1CC[C@@]2(OC1)O[C@H]1C[C@H]3[C@@H]4CC=C5C[C@@H](O)C[C@@H](O)[C@]5(C)[C@H]4CC[C@]3(C)[C@H]1[C@@H]2C [ruscogenin] | significantly promote ISVs | stronger at medium and high doses | immune enhancement (number of neutrophils) (Tg (mpx: EGFP) zebrafish; 100 µM·L^−1, with 100 µg·mL^−1 vinorelbine): immune-enhancing effect
2 |  |  | CCC1=C[C@@H]2CN(C1)Cc1c([nH]c3ccccc13)[C@@](C(=O)OC)(c1cc3c(cc1OC)N(C)[C@H]1[C@@](O)(C(=O)OC)[C@H](OC(C)=O)[C@]4(CC)C=CCN5CC[C@]31[C@@H]54)C2 [vinorelbine, Vinorelbine, reference compound] |  |  | number of neutrophils in the zebrafish tail (Tg (mpx: EGFP) zebrafish; 100 µg·mL^−1, model construction): significantly reduced
3 | 0.0017 | 0.641 | COc1ccc(-c2coc3cc(O)ccc3c2=O)cc1O [calycosin] | significantly promote ISVs | stronger at a low dose | immune enhancement (number of neutrophils) (Tg (mpx: EGFP) zebrafish; 50 µM·L^−1, with 100 µg·mL^−1 vinorelbine): immune-enhancing effect
4 | 1.06 | 0.0882 | C=C1CCC[C@]2(C)C=C3OC(=O)C(C)=C3C[C@@H]12 [atractylenolide I] |  | dose-dependent effects | effect on ISVs ([1]; 50 µM·L^−1, with 0.2 µg·mL^−1 PTK787, compared with the model group): significantly promote ISVs
5 |  |  | Clc1ccc(Nc2nnc(Cc3ccncc3)c3ccccc23)cc1 [PTK787, Vatalanib (PTK787) 2HCl, reference compound] |  |  | total length of ISVs ([1]; 0.2 µg·mL^−1, compared with the control group, 24 h exposure): significantly reduce; teratogenicity ([1]; 0.2 µg·mL^−1, zebrafish embryos): not teratogenic

— publication PMC13424379 (Fundamental Research, 2024)
